Measurements from ChEMBL document CHEMBL3808276, “Identification of Adenine and Benzimidazole Nucleosides as Potent Human Concentrative Nucleoside Transporter 2 Inhibitors: Potential Treatment for Hyperuricemia and Gout” (J Med Chem, 2016).
≈ marks a conversion by molar mass, not a printed value. Calls of active or inactive are those of the source. No cut-off for these calls is given here.

Columns and labels:
[1] = biological target: T1, Sodium/nucleoside cotransporter 2 (Rattus norvegicus) (UniProt Q62773); assay: Inhibition of rat CNT2 expressed in African green monkey COS7 cells assessed as reduction of [14C]-inosine uptake at 100 uM by liquid scintillation counting analysis; assay type: cell-based; conditions: COS-7
T1 sequence (whole entry): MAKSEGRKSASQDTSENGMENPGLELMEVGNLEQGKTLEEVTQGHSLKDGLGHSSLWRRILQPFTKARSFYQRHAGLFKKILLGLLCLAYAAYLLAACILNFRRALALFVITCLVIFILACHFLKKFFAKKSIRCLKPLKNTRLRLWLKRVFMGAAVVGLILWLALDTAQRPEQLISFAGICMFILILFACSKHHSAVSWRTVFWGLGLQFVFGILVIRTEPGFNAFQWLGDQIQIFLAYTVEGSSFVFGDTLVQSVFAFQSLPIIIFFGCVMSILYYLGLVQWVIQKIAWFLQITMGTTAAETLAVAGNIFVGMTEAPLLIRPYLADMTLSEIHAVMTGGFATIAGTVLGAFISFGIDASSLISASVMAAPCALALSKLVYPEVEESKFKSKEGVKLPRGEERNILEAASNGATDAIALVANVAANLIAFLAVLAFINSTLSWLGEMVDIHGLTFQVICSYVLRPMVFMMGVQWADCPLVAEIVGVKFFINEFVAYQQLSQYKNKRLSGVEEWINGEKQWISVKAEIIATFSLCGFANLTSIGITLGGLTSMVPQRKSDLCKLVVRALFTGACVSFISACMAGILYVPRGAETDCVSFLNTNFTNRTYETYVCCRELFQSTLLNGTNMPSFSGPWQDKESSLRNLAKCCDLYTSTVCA

[2] = biological target: T2, Sodium/nucleoside cotransporter 2 (Rattus norvegicus, UniProt Q62773); assay: Inhibition of rat CNT2 expressed in African green monkey COS7 cells assessed as reduction of [14C]-inosine uptake by liquid scintillation counting analysis; assay type: cell-based, COS-7
T2 sequence (Q62773 whole entry): T1 sequence (whole entry)
How it was run: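 rCNT2 transiently expressed in COS-7 cells, used 2 days post-transfection. 10 µM [14C]inosine uptake at 37 °C for 30 min in the presence of 10 µM NBMPR. Uptake run with Na+ or with choline replacing Na+, pH 7.4; the Na+-dependent difference defined 100% transport. Scintillation read-out; IC50 by nonlinear regression, ≥3 independent runs.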

[3] = biological target: T3, Sodium/nucleoside cotransporter 2 (Homo sapiens, UniProt O43868); assay: Inhibition of human CNT2 expressed in African green monkey COS7 cells assessed as reduction of [14C]-inosine uptake by liquid scintillation counting analysis; assay type: cell-based, COS-7
T3 sequence (O43868 whole entry): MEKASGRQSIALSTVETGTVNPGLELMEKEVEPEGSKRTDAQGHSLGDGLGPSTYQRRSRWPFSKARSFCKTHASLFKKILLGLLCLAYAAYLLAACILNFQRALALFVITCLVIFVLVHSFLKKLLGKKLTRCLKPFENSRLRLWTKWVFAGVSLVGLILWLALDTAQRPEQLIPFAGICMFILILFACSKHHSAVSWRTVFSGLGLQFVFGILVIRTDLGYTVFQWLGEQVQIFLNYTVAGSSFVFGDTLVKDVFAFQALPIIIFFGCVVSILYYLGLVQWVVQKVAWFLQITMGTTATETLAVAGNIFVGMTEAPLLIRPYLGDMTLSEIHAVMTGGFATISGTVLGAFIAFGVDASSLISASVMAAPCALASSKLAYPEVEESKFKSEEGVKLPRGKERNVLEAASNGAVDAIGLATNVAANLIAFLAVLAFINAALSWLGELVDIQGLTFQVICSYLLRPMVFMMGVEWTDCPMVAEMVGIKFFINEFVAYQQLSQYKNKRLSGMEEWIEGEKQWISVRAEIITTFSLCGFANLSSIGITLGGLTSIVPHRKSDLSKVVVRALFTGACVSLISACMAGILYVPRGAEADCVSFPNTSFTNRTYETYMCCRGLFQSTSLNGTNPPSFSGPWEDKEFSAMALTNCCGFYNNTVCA
How it was run: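 COS-7 cells transiently transfected with hCNT2 in pCI-neo, assayed after 2 days. Pretreated in Na+-free choline buffer, 37 °C, 2×10 min. Uptake of 10 µM [14C]inosine for 30 min at 37 °C with 10 µM NBMPR, ±Na+, pH 7.4. Na+-dependent uptake set as 100%; lysate counted by scintillation. IC50 by nonlinear regression, ≥3 experiments; top concentration 100 µM.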

[4] = Solubility of compound in JP2 at pH 6.8 after 1 hr at 37 degC; assay type: physicochemical; conditions: JP2, pH 6.8
How it was run: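 Solubility measured in JP2, a 1:1 mix of pH 6.8 phosphate buffer and water, after incubation for 1 h at 37 °C.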

| Compound | inhibition [1] | IC50 [2] | IC50 [3] | solubility at 1 h [4] |
| --- | --- | --- | --- | --- |
| Nc1ncnc2c1nc(NCc1ccc(-c3ccccc3)c(OCCO)c1)n2[C@@H]1O[C@H](CO)[C@@H](O)[C@H]1O | 49% | > 100 µM | 3.1 µM | – |
| CC(C)Oc1cc(-c2ccccc2)ccc1CNc1nc2c(N)ncnc2n1[C@@H]1O[C@H](CO)[C@@H](O)[C@H]1O | inactive | – | 9.3 µM | – |
| CC(C)Oc1cc(CNc2nc3c(N)ncnc3n2[C@@H]2O[C@H](CO)[C@@H](O)[C@H]2O)ccc1-c1ccccc1 | inactive | – | 10.4 µM | – |
| COC(=O)COc1cc(CNc2nc3c(N)ncnc3n2[C@@H]2O[C@H](CO)[C@@H](O)[C@H]2O)ccc1-c1ccccc1 | inactive | – | 3.3 µM | – |
| Nc1ncnc2c1nc(NCc1ccc(-c3ccccc3)c(OCCCCCO)c1)n2[C@@H]1O[C@H](CO)[C@@H](O)[C@H]1O | – | 60 µM | 1.6 µM | – |

Second part, the molecule after the results:

| inhibition [1] | IC50 [2] | IC50 [3] | solubility at 1 h [4] | Compound |
| --- | --- | --- | --- | --- |
| inactive | – | 5.4 µM | 2 µg/mL (≈ 4.06 µM) | CCOc1cc(-c2ccccc2)ccc1CNc1nc2c(N)ncnc2n1[C@@H]1O[C@H](CO)[C@@H](O)[C@H]1O |
| 11% | > 100 µM | 1 µM | – | Nc1ncnc2c1nc(NCc1ccc(-c3cccnc3)cc1)n2[C@@H]1O[C@H](CO)[C@@H](O)[C@H]1O |
| inactive | – | 1.3 µM | – | Nc1ncnc2c1nc(NCc1ccc(-c3ccccc3)cc1O)n2[C@@H]1O[C@H](CO)[C@@H](O)[C@H]1O |
| inactive | – | 1.1 µM | 4 µg/mL (≈ 8.36 µM) | COc1cc(-c2ccccc2)ccc1CNc1nc2c(N)ncnc2n1[C@@H]1O[C@H](CO)[C@@H](O)[C@H]1O |
| inactive | – | 1.5 µM | – | Nc1ncnc2c1nc(NCc1ccc(-c3ccccn3)cc1)n2[C@@H]1O[C@H](CO)[C@@H](O)[C@H]1O |
| inactive | – | – | 3 µg/mL (≈ 6.69 µM) | Nc1ncnc2c1nc(NCc1ccc(-c3ccccc3)cc1)n2[C@@H]1O[C@H](CO)[C@@H](O)[C@H]1O |
